In ChEMBL document CHEMBL1938381, “Design, synthesis, and structure-activity relationship studies of conformationally restricted mutilin 14-carbamates” (2012) one finds Ratio and MIC data, which are given here for ten molecules.

The structures appear in SMILES notation. Values after ≈ are worked out from the molar mass of the structure shown.

What all share (type): functional
Assay [1] has as its system Streptococcus pneumoniae. In words: Ratio of Linezolid MIC to compound MIC for Streptococcus pneumoniae.
The subject of assay [2] is Staphylococcus aureus. In words: Antibacterial activity against methicillin-susceptible Staphylococcus aureus by agar microdilution method. Summed up:
(§1)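 MIC by agar microdilution following NCCLS standard M7-A6 (2003), tested against clinical isolates: MRSA n = 6, MRSE n = 5, MSSA n = 5, MSSE n = 5; values given as a single MIC or a range across isolates.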

Assay [3] deals with Staphylococcus epidermidis. As to the kind of experiment: Antibacterial activity against methicillin-susceptible Staphylococcus epidermidis by agar microdilution method. Summed up:
as §1

In assay [4] the test system is Staphylococcus aureus. As to the kind of experiment: Ratio of Linezolid MIC to compound MIC for methicillin-susceptible Staphylococcus aureus.
Assay [5] has as its system Staphylococcus aureus. In words: Antibacterial activity against methicillin-resistant Staphylococcus aureus by agar microdilution method. Summed up: as §1
Assay [6] relates to Staphylococcus epidermidis. As to the kind of experiment: Ratio of Linezolid MIC to compound MIC for methicillin-susceptible Staphylococcus epidermidis.
The test system of assay [7] is Streptococcus pneumoniae. As to the kind of experiment: Antibacterial activity against Streptococcus pneumoniae by agar microdilution method. Summed up:
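MIC read by agar microdilution following NCCLS standard M7-A6 (2003), against a panel of 3 Streptococcus pneumoniae clinical isolates. Values in µg/mL, given as a range where the isolates differed.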

The test system of assay [8] is Staphylococcus epidermidis. In words: Antibacterial activity against methicillin-resistant Staphylococcus epidermidis by agar microdilution method. In a few lines:
as §1

In general, MIC refers to the lowest concentration found to suppress growth. Higher therefore signals a less susceptible organism.

Turning to `C=C[C@]1(C)C[C@@H](OC(=O)N2Cc3ccc(NC(=O)[C@@H]4CCCN4)cc3C2=O)[C@]2(C)[C@H](C)CC[C@]3(CCC(=O)[C@H]32)[C@@H](C)[C@@H]1O.Cl`, the Ratio (in the assay on Streptococcus pneumoniae [1]; with Staphylococcus aureus [4]; in assay [6]) was 4 throughout. For the same molecule, the MIC with Staphylococcus aureus [2] came to 0.25 µg/mL; in assay [3] it was 0.25 µg/mL; against Staphylococcus aureus [5] it was 0.25 µg/mL; with Streptococcus pneumoniae [7] it was 0.5 µg/mL; in assay [8], 0.25 µg/mL.

As to `C=C[C@]1(C)C[C@@H](OC(=O)N2Cc3ccccc3C2=O)[C@]2(C)[C@H](C)CC[C@]3(CCC(=O)[C@H]32)[C@@H](C)[C@@H]1O`, the Ratio (with Streptococcus pneumoniae [1]; in the assay with Staphylococcus aureus [4]; in assay [6]) was 4 throughout. Also, the MIC (against Staphylococcus aureus [2]; in assay [3]; in the assay with Staphylococcus aureus [5]; with Streptococcus pneumoniae [7]; in assay [8]) was 0.125 µg/mL (≈ 0.261 µM) each time.

Turning to `C=C[C@]1(C)C[C@@H](OC(=O)N2Cc3ccc(F)cc3C2=O)[C@]2(C)[C@H](C)CC[C@]3(CCC(=O)[C@H]32)[C@@H](C)[C@@H]1O`, the Ratio (with Streptococcus pneumoniae [1]; in the assay with Staphylococcus aureus [4]; in assay [6]) was 4 each time. Also, the MIC (with Staphylococcus aureus [2]; in assay [3]; against Staphylococcus aureus [5]; against Streptococcus pneumoniae [7]; in assay [8]) was 0.125 µg/mL (≈ 0.251 µM) throughout.

Turning to `C=C[C@]1(C)C[C@@H](OC(=O)N2Cc3cc(N4CCN(C)CC4)ccc3C2=O)[C@]2(C)[C@H](C)CC[C@]3(CCC(=O)[C@H]32)[C@@H](C)[C@@H]1O`, the Ratio (in the assay on Streptococcus pneumoniae [1]; with Staphylococcus aureus [4]; in assay [6]) was 4 each time. The minimal inhibitory concentration (MIC) against Staphylococcus aureus [2] turned out to be 0.125 µg/mL (≈ 0.216 µM); in assay [3], 0.125 µg/mL (≈ 0.216 µM); in the assay with Staphylococcus aureus [5] it was 0.125 µg/mL (≈ 0.216 µM); in the assay on Streptococcus pneumoniae [7] it was 0.25 µg/mL (≈ 0.433 µM); in assay [8], 0.125 µg/mL (≈ 0.216 µM).

`C=C[C@]1(C)C[C@@H](OC(=O)N2Cc3cc(N)ccc3C2=O)[C@]2(C)[C@H](C)CC[C@]3(CCC(=O)[C@H]32)[C@@H](C)[C@@H]1O`: the Ratio (in the assay with Streptococcus pneumoniae [1]; in the assay with Staphylococcus aureus [4]; in assay [6]) was 4 each time. Further, the MIC (in the assay on Staphylococcus aureus [2]; in assay [3]; in the assay with Staphylococcus aureus [5]; in the assay with Streptococcus pneumoniae [7]; in assay [8]) was 0.125 µg/mL (≈ 0.253 µM) throughout.

As for `C=C[C@]1(C)C[C@@H](OC(=O)N2CCc3cc(OC)c([N+](=O)[O-])cc3C2=O)[C@]2(C)[C@H](C)CC[C@]3(CCC(=O)[C@H]32)[C@@H](C)[C@@H]1O`, the Ratio (in the assay with Streptococcus pneumoniae [1]; with Staphylococcus aureus [4]; in assay [6]) was 4 in each case. Further, the MIC amounted to 0.125 µg/mL (≈ 0.22 µM) in the assay on Staphylococcus aureus [2]; 0.25 µg/mL (≈ 0.44 µM) in assay [3]; 0.25 µg/mL (≈ 0.44 µM) with Staphylococcus aureus [5]; 0.25 µg/mL (≈ 0.44 µM) against Streptococcus pneumoniae [7]; 0.25 µg/mL (≈ 0.44 µM) in assay [8].

Consider `C=C[C@]1(C)C[C@@H](OC(=O)N2CCc3cc(OCCCN4CCN(C)CC4)ccc3C2=O)[C@]2(C)[C@H](C)CC[C@]3(CCC(=O)[C@H]32)[C@@H](C)[C@@H]1O`, for which the MIC (in the assay on Staphylococcus aureus [2]; in assay [3]; in the assay on Staphylococcus aureus [5]; in the assay on Streptococcus pneumoniae [7]; in assay [8]) was 0.5 µg/mL (≈ 0.769 µM) each time.

In the case of `C=C[C@]1(C)C[C@@H](OC(=O)N2CCc3cc(OCCCCN4CCOCC4)ccc3C2=O)[C@]2(C)[C@H](C)CC[C@]3(CCC(=O)[C@H]32)[C@@H](C)[C@@H]1O`, the MIC (with Staphylococcus aureus [2]; in assay [3]; with Staphylococcus aureus [5]; in the assay with Streptococcus pneumoniae [7]; in assay [8]) was 0.5 µg/mL (≈ 0.768 µM) in each case.

For the molecule `C=C[C@]1(C)C[C@@H](OC(=O)N2CCc3ccc(N)cc3C2=O)[C@]2(C)[C@H](C)CC[C@]3(CCC(=O)[C@H]32)[C@@H](C)[C@@H]1O`, the minimum inhibitory concentration (MIC) (in the assay with Staphylococcus aureus [2]; in assay [3]; in the assay with Staphylococcus aureus [5]; in the assay with Streptococcus pneumoniae [7]; in assay [8]) was 0.0625 µg/mL (≈ 0.123 µM) each time.

Regarding `C=C[C@]1(C)C[C@@H](OC(=O)CS[C@@H]2C[C@H]3CC[C@@H](C2)N3C)[C@]2(C)[C@H](C)CC[C@]3(CCC(=O)[C@H]32)[C@@H](C)[C@@H]1O` [RETAPAMULIN], the MIC worked out at 0.0625 µg/mL (≈ 0.121 µM) in the assay on Staphylococcus aureus [2]; 0.0625 µg/mL (≈ 0.121 µM) in assay [3]; 0.125 µg/mL (≈ 0.241 µM) in the assay on Staphylococcus aureus [5]; 0.0625 µg/mL (≈ 0.121 µM) in the assay on Streptococcus pneumoniae [7]; 0.125 µg/mL (≈ 0.241 µM) in assay [8].
